This is an account of results in ChEMBL document CHEMBL3621114, “Design and Synthesis of Non-Peptide, Selective Orexin Receptor 2 Agonists” (J Med Chem, 2015).

Broadly, the Emax is the greatest response seen or fitted, relative to the assay's reference. Broadly, the EC50 is the concentration needed to bring the measured effect to its halfway point. By Ki is commonly meant the dissociation constant of the complex between target and ligand, obtained from inhibition or displacement. A high value points to a looser hold on the target.

The source made the active and inactive calls. The rule behind the calls is not given here.

In data set [1] the target is T1, Orexin receptor type 2 (Homo sapiens) (UniProt O43614).
T1 sequence (whole entry): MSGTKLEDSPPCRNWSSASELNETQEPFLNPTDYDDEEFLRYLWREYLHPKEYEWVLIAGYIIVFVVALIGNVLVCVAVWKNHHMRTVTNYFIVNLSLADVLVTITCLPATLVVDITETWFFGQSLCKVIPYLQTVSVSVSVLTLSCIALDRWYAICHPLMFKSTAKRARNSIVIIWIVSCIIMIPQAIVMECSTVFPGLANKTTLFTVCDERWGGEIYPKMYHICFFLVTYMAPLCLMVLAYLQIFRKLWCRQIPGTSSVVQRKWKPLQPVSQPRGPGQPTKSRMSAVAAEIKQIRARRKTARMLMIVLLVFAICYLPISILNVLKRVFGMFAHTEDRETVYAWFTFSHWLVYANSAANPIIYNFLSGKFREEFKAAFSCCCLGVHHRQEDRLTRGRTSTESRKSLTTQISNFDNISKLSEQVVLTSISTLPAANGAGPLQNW
Description: Agonist activity at human OX2R expressed in CHOK1 cells at 10 uM by calcium mobilization assay relative to orexin-A. Format: functional, cell-based. To be noted: CHO-K1. For orientation: A change in cytosolic calcium serves as a functional read-out for many receptors and channels.

Data set [2] deals with T1, Orexin receptor type 2 (Homo sapiens). The data set is described as follows: Agonist activity at human OX2R expressed in CHOK1 cells at 10 uM by NFAT-response luciferase reporter gene assay relative to orexin-A. Format: cell-based. The note with it: CHO-K1. In general terms: Reporter assays use an easily measured gene product as a stand-in for the process of interest.

Data set [3] has the same target. Description: Agonist activity at human OX2R expressed in CHOK1 cells at 10 uM by calcium mobilization assay relative to orexin-A. The note with it: CHO-K1.
Data set [4] deals with T2, Orexin/Hypocretin receptor type 1 (Homo sapiens, UniProt O43613).
T2 sequence (O43613 whole entry): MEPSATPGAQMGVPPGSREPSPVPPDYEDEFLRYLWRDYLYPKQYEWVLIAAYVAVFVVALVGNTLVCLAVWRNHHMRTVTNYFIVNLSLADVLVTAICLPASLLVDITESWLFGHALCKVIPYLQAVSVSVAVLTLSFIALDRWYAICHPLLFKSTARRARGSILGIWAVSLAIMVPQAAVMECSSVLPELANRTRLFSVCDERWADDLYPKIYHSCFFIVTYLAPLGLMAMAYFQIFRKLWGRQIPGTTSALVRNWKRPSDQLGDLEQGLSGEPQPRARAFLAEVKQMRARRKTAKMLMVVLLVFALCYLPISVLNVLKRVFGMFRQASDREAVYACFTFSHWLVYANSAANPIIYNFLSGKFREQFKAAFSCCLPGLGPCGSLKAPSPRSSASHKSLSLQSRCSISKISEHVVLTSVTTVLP
Description: Agonist activity at human OX1R expressed in CHOK1 cells by calcium mobilization assay. Format: functional, cell-based, CHO-K1.

In data set [5] the test system is CHO-K1. Description: Selectivity index, ratio of EC50 for human OX1R expressed in CHOK1 cells to EC50 for human OX2R expressed in CHOK1 cells. Format: cell-based.
The target of data set [6] is T3, Orexin receptor type 2 (Homo sapiens, UniProt O43614).
T3 sequence (O43614 whole entry): T1 sequence (whole entry)
Description: Agonist activity at human OX2R expressed in CHOK1 cells by calcium mobilization assay.

In data set [7] the target is T4, Orexin/Hypocretin receptor type 1 (Homo sapiens) (UniProt O43613).
T4 sequence (whole entry): T2 sequence (O43613 whole entry)
The data set is described as follows: Agonist activity at human OX1R expressed in CHOK1 cells by calcium mobilization assay relative to orexin-A. Format: functional, cell-based. The note with it: CHO-K1.

Data set [8] has as its target T3, Orexin receptor type 2. The data set is described as follows: Agonist activity at human OX2R expressed in CHOK1 cells by NFAT-response luciferase reporter gene assay. Format: cell-based. To be noted: cho-k1.
Data set [9] has as its target T1, Orexin receptor type 2 (Homo sapiens). The data set is described as follows: Agonist activity at human OX2R expressed in CHOK1 cells at 1 uM by calcium mobilization assay relative to orexin-A. Format: functional, cell-based. To be noted: CHO-K1.
Data set [10] concerns the target T3, Orexin receptor type 2. The data set is described as follows: biochemical.
In data set [11] the target is T1, Orexin receptor type 2 (Homo sapiens). Description: Agonist activity at human OX2R expressed in CHOK1 cells at 5 uM by calcium mobilization assay relative to orexin-A. Format: functional, cell-based. To be noted: CHO-K1.
Data set [12] in a line: Stability in pH 8.0 buffer. Format: physicochemical.
Data set [13] concerns the target T1, Orexin receptor type 2 (Homo sapiens). Description: Agonist activity at human OX2R expressed in CHOK1 cells at 5 uM by NFAT-response luciferase reporter gene assay relative to orexin-A. Format: cell-based. The note with it: CHO-K1.
Data set [14] concerns Mus musculus. The data set is described as follows: Induction of wakefullness in C57BL/6J mouse assessed as increase in wake time by measuring EEG/EMG signals at 260 nmol, icv dosed on every other day during light phase. Format: functional. Summed up:
(§1)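 Intracerebroventricular injection during the light phase, given at 6 h into the light phase (ZT6). Saline was the vehicle control. Sleep/wake states were scored from EEG/EMG recordings, and the read-out was cumulative time awake within 2 h after dosing. Wild-type C57BL/6J mice and OX1R/OX2R double-knockout mice were used.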

For data set [15], the system named is Mus musculus. The data set is described as follows: Induction of wakefullness in C57BL/6J mouse assessed as EEG/EMG signals at 32 to 260 nmol, icv dosed on every other day during light phase. Format: functional, organism-based. Summed up:
as §1

Data set [16] concerns Mus musculus. The data set is described as follows: Induction of wakefullness in OX1R/OX2R double knock out C57BL/6J mouse assessed as increase in wake time by measuring EEG/EMG signals at 260 nmol, icv dosed on every other day during light phase. Format: functional, organism-based. The method in brief:
as §1

For `COc1ccccc1C(=O)NCCNc1ccc(NS(=O)(=O)c2cc(C(C)C)c(C)cc2OC)cc1`, the Efficacy in data set [1] worked out at 12%; in data set [2] it was 18%.
As for `COc1ccccc1C(=O)NCCNc1cccc(NS(=O)(=O)c2cc(-c3cccnc3)ccc2OC)c1`, the Emax in data set [3] was 88%.
As for `COc1ccc(-c2cccc(C(=O)N(C)C)c2)cc1S(=O)(=O)Nc1cccc(NCCNC(=O)c2cccc(Cl)c2)c1`, the EC50 in data set [4] (read-out: EC50) was determined as 5.72 µM; in [6], 0.094 µM. Besides, the Ratio EC50 in [5] is 60. The Emax in data set [7] was determined as 73%.
As for `COc1ccccc1C(=O)NCCNc1cccc(NS(=O)(=O)c2cc(-c3cccc(C(=O)N4CCC4)c3)ccc2OC)c1`, the EC50 in data set [6] came to 0.235 µM. Besides, the Emax in [3] came to 85%.
On to `COc1ccc(-c2cccc(C(=O)N(C)C)c2)cc1C(=O)Nc1cccc(NCCNC(=O)c2cccc(C)c2)c1`, for which the EC50 entry in [4] (cho-k1) and in data set [8] was “Not Active” each time.
`CNC(=O)c1cccc(-c2ccc(OC)c(S(=O)(=O)Nc3cccc(NCCNC(=O)c4ccccc4OC)c3)c2)c1`: the Emax in data set [9] was 98%.
Regarding `COc1ccccc1C(=O)NCCNc1cccc(NS(=O)(=O)c2cc(-c3ccccc3)ccc2OC)c1`, the EC50 in data set [6] is > 10 µM. Also, in [3], the Emax worked out at 48%.
Take `COc1ccc(-c2cccc(C(=O)N(C)C)c2)cc1S(=O)(=O)Nc1cccc(NCCNC(=O)c2ccccc2N(C)C)c1` [listing 1 of 2 here]: the figures for the EC50 in data set [4] (read-out: EC50) and in [6] were 2.75 µM and 0.028 µM, respectively.
For `COc1ccc(-c2cccc(C(=O)N(C)C)c2)cc1S(=O)(=O)Nc1cccc(NCCNC(=O)c2cccc(C)c2)c1`, in data set [10], the Ki was found to be 0.77 µM. Besides, in [7], the Emax came out at 100%.
On to `COc1ccccc1C(=O)NCCNc1cccc(NS(=O)(=O)c2cc(-c3cccc(C(=O)N(C)C)c3)ccc2OC)c1`, for which the EC50 in [4] (read-out: EC50) was determined as 5.23 µM. In [5], the Ratio EC50 is 105. For the same compound, the results for the Emax in data set [7] and in data set [9] were 46% and 74%, respectively.
With `Cc1ccc(S(=O)(=O)n2nc(OC(=O)c3c(-c4ccccc4Cl)noc3C)cc2N)cc1`, the Efficacy result in [11] was “inactive”. In addition, the Stability entry in [12] was “Unstable”. The same compound registered an Efficacy in data set [13] of 36%.
In the case of `COc1ccccc1C(=O)N1CCC(CNS(=O)(=O)c2cc(C(C)C)c(C)cc2OC)CC1`, the Efficacy entry in data set [1] was “inactive”. Moreover, in data set [2], the Efficacy came out at 16%.
For `COc1ccc(-c2cccc(C(=O)N(C)C)c2)cc1S(=O)(=O)Nc1cccc(NCCNC(=O)c2ccccc2)c1`, in [6], the EC50 was > 10 µM.
As for `COc1cccc(-c2ccc(OC)c(S(=O)(=O)Nc3cccc(NCCNC(=O)c4ccccc4OC)c3)c2)c1`, the EC50 in data set [6] worked out at 0.8 µM. Also, in data set [9], the maximum response (Emax) was found to be 54%.
As to `COc1ccc(-c2cccc(C(=O)N(C)C)c2)cc1S(=O)(=O)Nc1cccc(NCCNC(=O)c2ccccc2N(C)C)c1.Cl`, the Time in data set [14] is on record as 53 min.
Regarding `COc1ccccc1C(=O)NCCNc1cccc(NS(=O)(=O)c2cc(-c3cccc(F)c3)ccc2OC)c1`, the EC50 in data set [6] was > 10 µM. In addition, the Emax in [3] turned out to be 47%.
As for `COc1cccc(C(=O)NCCNc2cccc(NS(=O)(=O)c3cc(-c4cccc(C(=O)N(C)C)c4)ccc3OC)c2)c1`, the EC50 in data set [4] (read-out: EC50) was 9.25 µM. For the same compound, in [5], the Ratio EC50 was 280. The Emax in [7] was 49%.
As to `COc1ccccc1C(=O)N[C@H]1CC[C@H](CNS(=O)(=O)c2cc(C(C)C)c(C)cc2OC)CC1`, the Efficacy result in data set [1] is “inactive”. Moreover, the Efficacy in data set [2] amounted to 24%.
In the case of `COc1ccccc1C(=O)NCCNc1cccc(NS(=O)(=O)c2cc(C(C)C)c(C)cc2OC)c1`, the Efficacy in data set [1] was 22%; in [2] it was 33%.
On the same counts, the results for `COc1ccccc1C(=O)NCCNc1cc(C)ccc1NS(=O)(=O)c1cc(C(C)C)c(C)cc1OC` are “inactive” and 9%.
Take `COc1ccc(-c2cccc(C(=O)N(C)C)c2)cc1S(=O)(=O)Nc1cccc(NCCNC(=O)c2ccccc2Cl)c1`: the concentration giving a half-maximal response (EC50) in data set [4] (read-out: EC50) is 6.13 µM. The Ratio EC50 in [5] was 198. The Emax in data set [7] is 50%.
On to `COC(=O)c1cccc(-c2ccc(OC)c(S(=O)(=O)Nc3cccc(NCCNC(=O)c4ccccc4OC)c3)c2)c1`, for which the EC50 in data set [6] is > 10 µM. The Emax in data set [3] turned out to be 49%.
Taken in the same sequence, the figures for `COc1ccccc1C(=O)NCCNc1cccc(NS(=O)(=O)c2cc(-c3cccc(N)c3)ccc2OC)c1` were > 1 µM and 73%.
As for `COc1ccc(-c2cccc(C(=O)N(C)C)c2)cc1S(=O)(=O)Nc1cccc(NCCNC(=O)c2ccccc2N(C)C)c1` [listing 2 of 2 here], the Emax in data set [7] was determined as 55%. Also, the Activity entry in data set [15] is “Dose-dependent effect”. Further, the outcome in data set [16] was inactive.
